From ChEMBL document CHEMBL2203025, “6,7-Dihydroxy-1-oxoisoindoline-4-sulfonamide-containing HIV-1 integrase inhibitors” (Bioorg Med Chem Lett, 2012)

Experiments:
[1] = target: T1, Human immunodeficiency virus type 1 integrase (Human immunodeficiency virus 1, UniProt Q7ZJM1); assay: Inhibition of HIV1 recombinant integrase strand transfer activity using [32P]-labeled oligonucleotide a substrate after 30 mins by electrophoretic analysis
In short: (§1)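 Gel-based IN assay run in vitro with Mg2+ as cofactor. IC50 values were determined separately for the 3'-processing and strand transfer reactions.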

[2] = target: T1, Human immunodeficiency virus type 1 integrase; assay: Inhibition of HIV1 recombinant integrase 3' processing activity using [32P]-labeled oligonucleotide a substrate after 30 mins by electrophoretic analysis; in short: as §1
[3] = Selectivity index, ratio of CC50 for human HOS cells to EC50 for HIV1 expressing wild type integrase; format: toxicity, cell-based; conditions: read-out: Ratio CC50/EC50
[4] = system: Human immunodeficiency virus 1; assay: Ratio of EC50 for HIV1 expressing integrase Y143R mutant to EC50 for HIV1 expressing wild type integrase; format: functional
[5] = system: Human immunodeficiency virus 1; assay: Antiviral activity against HIV1 expressing wild type integrase infected in HOS cells; format: functional, organism-based; conditions: Human immunodeficiency virus 1, HOS
In short: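 HOS cells infected with a lentiviral vector carrying wild-type IN; EC50 from the infected cells.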

HOS = assay: Cytotoxicity against human HOS cells assessed as reduction in ATP level; format: cell-based

T1 sequence (Q7ZJM1 whole entry): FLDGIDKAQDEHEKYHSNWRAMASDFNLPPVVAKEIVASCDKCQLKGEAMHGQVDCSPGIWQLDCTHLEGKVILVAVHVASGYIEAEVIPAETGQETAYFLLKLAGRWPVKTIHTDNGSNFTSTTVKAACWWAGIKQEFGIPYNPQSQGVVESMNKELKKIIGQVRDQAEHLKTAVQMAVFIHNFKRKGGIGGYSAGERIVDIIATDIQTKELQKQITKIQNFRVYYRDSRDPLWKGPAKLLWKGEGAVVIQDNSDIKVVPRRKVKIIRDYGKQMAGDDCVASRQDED

SMILES	IC50 [1]	IC50 [2]	selectivity ratio [3]	Ratio EC50 [4]	EC50 [5]	CC50 (HOS)
CN(C)CCCNS(=O)(=O)c1cc(O)c(O)c2c1CN(Cc1ccc(F)c(Cl)c1)C2=O	0.24 µM	15.9 µM	–	–	–	–
CN(C)S(=O)(=O)c1c(O)c(O)c(O)c2c1CN(Cc1ccc(F)c(Cl)c1)C2=O	0.26 µM	7.6 µM	29	2	0.159 µM	4.6 µM
CN(C)S(=O)(=O)c1ccc(-c2c(O)c(O)c3c(c2S(=O)(=O)N(C)C)CN(Cc2ccc(F)c(Cl)c2)C3=O)cc1	0.25 µM	35.2 µM	21	4	0.132 µM	2.8 µM
Cc1cc2c(c(O)c1O)C(=O)N(Cc1ccc(F)c(Cl)c1)C2	11.5 µM	> 111 µM	–	–	–	–
CCCCc1cc2c(c(O)c1O)C(=O)N(Cc1ccc(F)c(Cl)c1)C2	6.8 µM	> 111 µM	–	–	–	–
CC(C)c1cc2c(c(O)c1O)C(=O)N(Cc1ccc(F)c(Cl)c1)C2	5.4 µM	> 111 µM	–	–	–	–
O=C1c2c(cc(-c3ccccc3)c(O)c2O)CN1Cc1ccc(F)c(Cl)c1	0.87 µM	> 111 µM	–	–	–	–
O=C1c2c(cc(O)c(O)c2O)CN1Cc1ccc(F)c(Cl)c1	1.5 µM	36 µM	–	–	–	–
CN(C)S(=O)(=O)c1ccc(-c2cc3c(c(O)c2O)C(=O)N(Cc2ccc(F)c(Cl)c2)C3)cc1	0.4 µM	> 111 µM	–	–	–	–
CNS(=O)(=O)c1cc(O)c(O)c2c1CN(Cc1ccc(F)c(Cl)c1)C2=O	0.12 µM	17.5 µM	108	1	0.04 µM	4.3 µM
CCN(CC)S(=O)(=O)c1cc(O)c(O)c2c1CN(Cc1ccc(F)c(Cl)c1)C2=O	0.054 µM	9.5 µM	494	3	0.017 µM	8.4 µM
O=C1c2c(O)c(O)cc(S(=O)(=O)NCCCBr)c2CN1Cc1ccc(F)c(Cl)c1	0.11 µM	14.7 µM	49	1	0.093 µM	4.6 µM
O=C1c2c(O)c(O)cc(S(=O)(=O)NCCN3CCOCC3)c2CN1Cc1ccc(F)c(Cl)c1	0.32 µM	30.2 µM	–	–	–	–
O=C1c2c(O)c(O)cc(S(=O)(=O)NCCN3CCNCC3)c2CN1Cc1ccc(F)c(Cl)c1	0.31 µM	19.3 µM	–	–	–	–
O=C1c2c(O)c(O)cc(S(=O)(=O)NCc3ccccn3)c2CN1Cc1ccc(F)c(Cl)c1	0.37 µM	23 µM	–	–	–	–
CN1CCN(S(=O)(=O)c2cc(O)c(O)c3c2CN(Cc2ccc(F)c(Cl)c2)C3=O)CC1	0.4 µM	23 µM	144	1	0.043 µM	6.2 µM
NCCN1CCN(S(=O)(=O)c2cc(O)c(O)c3c2CN(Cc2ccc(F)c(Cl)c2)C3=O)CC1	0.19 µM	21.2 µM	–	–	–	–
O=C1c2c(O)c(O)cc(S(=O)(=O)N3CCOCC3)c2CN1Cc1ccc(F)c(Cl)c1	0.047 µM	6.8 µM	241	2	0.022 µM	5.3 µM
O=C(O)CNS(=O)(=O)c1cc(O)c(O)c2c1CN(Cc1ccc(F)c(Cl)c1)C2=O	0.08 µM	11.7 µM	115	3	0.929 µM	107 µM
CN(CC(=O)O)S(=O)(=O)c1cc(O)c(O)c2c1CN(Cc1ccc(F)c(Cl)c1)C2=O	0.058 µM	6.9 µM	680	2	0.14 µM	95.2 µM
Cc1c(O)c(O)c2c(c1S(=O)(=O)N(C)C)CN(Cc1ccc(F)c(Cl)c1)C2=O	2.8 µM	49.7 µM	20	2	0.322 µM	6.3 µM
CCCCc1c(O)c(O)c2c(c1S(=O)(=O)N(C)C)CN(Cc1ccc(F)c(Cl)c1)C2=O	2.3 µM	> 111 µM	2	1	3.8 µM	7 µM
CC(C)c1c(O)c(O)c2c(c1S(=O)(=O)N(C)C)CN(Cc1ccc(F)c(Cl)c1)C2=O	0.19 µM	> 111 µM	3	–	3.6 µM	12.1 µM
CC(C)c1c(O)c(O)c2c(c1S(=O)(=O)N1CCOCC1)CN(Cc1ccc(F)c(Cl)c1)C2=O	0.41 µM	> 111 µM	2	4	3.4 µM	5.9 µM
O=C1c2c(ccc(O)c2O)CN1Cc1ccc(F)c(Cl)c1	–	–	12	1	0.447 µM	–
